According to ChEMBL document CHEMBL1127806, “Substrate specificity in short-chain phospholipid analogs at the active site of human synovial phospholipase A2” (J Med Chem, 1994):

Tests used:
[1] = Ratio of catalysis rate (kcat) and Michaelis-Menten constant (Km) of the compound
In short: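 Recombinant human synovial PLA₂ (baculovirus-expressed, HPLC-purified) at 14 nM in 20 mM HEPES pH 7.5, 2 mM Ca²⁺, 0.8 mM DTNB. Thioester hydrolysis read at 405 nm as thionitrobenzoate (ε 13 600). Initial rates measured at substrate concentrations up to 100 μM. Apparent kcat/KM taken as the slope of rate versus [S] divided by enzyme concentration.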

[2] = Critical micelle concentration determined from the plots of the fluorescence intensity as a function of compound concentration; type: ADME
In short: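 Fluorescence of 8-anilino-1-naphthalenesulfonic acid (5 μM) followed as a function of compound concentration. Buffer: 20 mM HEPES pH 7.5 with 2 mM Ca²⁺, no DTNB. cmc read from the intensity-versus-concentration plot.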

[3] = Hydrolysis rate of the compound
In short: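 pH-stat at pH 9, titrated with 1 mM NaOH. Substrate 100 μM in deionized water with 2 mM Ca²⁺, under a nitrogen stream. Started with recombinant human synovial PLA₂ (1.69 nmol, 2.41 μg), purified from baculovirus by reversed-phase HPLC; preliminary set used E. coli-expressed enzyme. Rate recorded for 1 h from base consumption.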

[4] = Hydrolysis turn over determined from the plots of the fluorescence assay quantified by HPLC
In short: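 Recombinant human synovial PLA2 expressed in E. coli. Turnover of an amine-headgroup (phosphatidylethanolamine) substrate was measured by derivatizing the amine with excess fluorescamine and quantifying the fluorescent derivatives by reversed-phase HPLC. The rate is expressed as nmol·min⁻¹·mg⁻¹ enzyme.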

Row | Ratio [1] | CMC [2] | Hydrolysis (nmol min-1 mg-1) [3] | Compound | CMC [4] [mM]
1 | 160 l s-1 M-1 | – | – | CCCCCCOC[C@H](COP(=O)(O)OC)SC(=O)CCc1ccccc1 | –
2 | < 100 l s-1 M-1 | – | – | CC/C=C/C(=O)S[C@H](COCCCCCC)COP(=O)(O)OC | –
3 | < 100 l s-1 M-1 | – | – | CCCCCCOC[C@H](COP(=O)(O)OC)SC(=O)c1ccccc1 | –
4 | < 10 l s-1 M-1 | >= 3 mM | – | CCC(=O)SC[C@H](COP(=O)([O-])OC)SC(=O)CC.[Li+] | –
5 | 408000 l s-1 M-1 | 0.03 mM | – | CCCCCCCC(=O)SC[C@H](COP(=O)([O-])OC)SC(=O)CCCCCCC.[Li+] | –
6 | 12000 l s-1 M-1 | 0.13 mM | – | CCCCCCCCOC[C@H](COP(=O)([O-])OC)SC(=O)CCCCCCC.[Li+] | –
7 | – | 0.5 mM | 13 | CCCCCC(=O)OC[C@H](COP(=O)(O)OC[C@H]1CCCN1)OC(=O)CCCCC | –
8 | < 100 l s-1 M-1 | – | – | CCCCCOC[C@H](COP(=O)(O)OC)SC(=O)CCC | –
9 | < 100 l s-1 M-1 | 0.04 mM | – | CCCCCC(=O)SC[C@H](COP(=O)(OC)OC)SC(=O)CCCCC | –
10 | – | – | < 5 | CCCCCC(=O)OC[C@H](COP(=O)(O)OC[C@@H](N)C(=O)O)OC(=O)CCCCC | –
11 | 627 l s-1 M-1 | 0.4 mM | – | CCCCCCCCCC(=O)S[C@H](COCCC(C)(C)C)COP(=O)([O-])OC.[Li+] | –
12 | – | 0.8 mM | 12 | CCCCCC(=O)OC[C@H](COP(=O)(O)OC[C@@H]1CCCN1)OC(=O)CCCCC | –
13 | < 100 l s-1 M-1 | – | – | CCCCCCOC[C@H](COP(=O)(O)OC)SC(=O)CCC(C)C | –
14 | 2500 l s-1 M-1 | 0.1 mM | – | CCCCCCCCCC(=O)S[C@H](COCc1ccc(-c2ccccc2)cc1)COP(=O)([O-])OC.[Li+] | –

Further lines, the compound ahead of its results:

Row | Compound | Ratio [1] | CMC [2] | Hydrolysis (nmol min-1 mg-1) [3] | CMC [4] [mM]
15 | CCCC(=O)SC[C@H](COP(=O)([O-])OC)SC(=O)CCC.[Li+] | 200 l s-1 M-1 | 2.3 mM | – | –
16 | CCCCCC(=O)OC[C@H](COP(=O)(O)OCCO)OC(=O)CCCCC | – | – | < 5 | –
17 | CCCCCC(=O)OC[C@H](COP(=O)(O)OC)OC(=O)CCCCC | – | – | < 5 | –
18 | CCCCC(=O)SC[C@H](COP(=O)([O-])OC)SC(=O)CCCC.[Li+] | 870 l s-1 M-1 | > 9 mM | – | –
19 | CCCCCC(=O)OC[C@H](COP(=O)(O)OCCN)OC(=O)CCCCC | – | – | 5.3 | 2.3
20 | CCCCCCCCCC(=O)S[C@H](COCc1ccc(Oc2ccccc2)cc1)COP(=O)([O-])OC.[Li+] | 4600 l s-1 M-1 | 0.04 mM | – | –
21 | CCCCCCC(=O)SC[C@H](COP(=O)([O-])OC)SC(=O)CCCCCC.[Li+] | 37700 l s-1 M-1 | 0.3 mM | – | –
22 | CCCCCCCC(=O)S[C@H](COCCC)COP(=O)([O-])OC.[Li+] | 1200 l s-1 M-1 | 1 mM | – | –
23 | CC/C=C\CCOC[C@H](COP(=O)([O-])OC)SC(=O)CCCCCCCCC.[Li+] | 5900 l s-1 M-1 | 0.2 mM | – | –
24 | CCCCCCCCOC[C@H](COP(=O)(O)OC)SC(=O)CCC | 3700 l s-1 M-1 | – | – | –
25 | CCCCCC(=O)OC[C@H](COP(=O)(O)O[C@@H](C)[C@@H](N)C(=O)O)OC(=O)CCCCC | – | – | < 5 | –
26 | CCCCCC(=O)SC[C@H](COP(=O)([O-])OC)SC(=O)CCCCC.[Li+] | 1800 l s-1 M-1 | >= 3 mM | – | –
27 | CCCCCCCCCC(=O)S[C@H](COCc1ccccc1)COP(=O)([O-])OC.[Li+] | 5000 l s-1 M-1 | 0.2 mM | – | –
28 | CCCCCCCC(=O)S[C@H](COCCCCC)COP(=O)([O-])OC.[Li+] | 7000 l s-1 M-1 | 1.25 mM | – | –
29 | CCCCCCCCCC(=O)S[C@H](COC/C=C/c1ccccc1)COP(=O)([O-])OC.[Li+] | 19000 l s-1 M-1 | 0.04 mM | – | –
30 | CCCCCCCCC(=O)SC[C@H](COP(=O)([O-])OC)SC(=O)CCCCCCCC.[Li+] | 541000 l s-1 M-1 | < 0.03 mM | – | –
31 | CCCOC[C@H](COP(=O)([O-])OC)SC(=O)CCC.[Li+] | < 10 l s-1 M-1 | 3 mM | – | –
